Laboratory results from ChEMBL document CHEMBL3259653, “Potent and selective inhibitors of human reticulocyte 12/15-lipoxygenase as anti-stroke therapies” (J Med Chem, 2014).
Activity calls are given as the source filed them. The calls are words filed in the database; no cut-off is given here.

Legend:
[1] = molecular target: T1, Polyunsaturated fatty acid lipoxygenase ALOX15 (Homo sapiens, UniProt P16050); test: Inhibition of recombinant N-terminal His6-tagged human reticulocyte 12/15-lipoxygenase using arachidonic acid as substrate by UV-vis spectrometric analysis
T1 sequence (P16050 whole entry): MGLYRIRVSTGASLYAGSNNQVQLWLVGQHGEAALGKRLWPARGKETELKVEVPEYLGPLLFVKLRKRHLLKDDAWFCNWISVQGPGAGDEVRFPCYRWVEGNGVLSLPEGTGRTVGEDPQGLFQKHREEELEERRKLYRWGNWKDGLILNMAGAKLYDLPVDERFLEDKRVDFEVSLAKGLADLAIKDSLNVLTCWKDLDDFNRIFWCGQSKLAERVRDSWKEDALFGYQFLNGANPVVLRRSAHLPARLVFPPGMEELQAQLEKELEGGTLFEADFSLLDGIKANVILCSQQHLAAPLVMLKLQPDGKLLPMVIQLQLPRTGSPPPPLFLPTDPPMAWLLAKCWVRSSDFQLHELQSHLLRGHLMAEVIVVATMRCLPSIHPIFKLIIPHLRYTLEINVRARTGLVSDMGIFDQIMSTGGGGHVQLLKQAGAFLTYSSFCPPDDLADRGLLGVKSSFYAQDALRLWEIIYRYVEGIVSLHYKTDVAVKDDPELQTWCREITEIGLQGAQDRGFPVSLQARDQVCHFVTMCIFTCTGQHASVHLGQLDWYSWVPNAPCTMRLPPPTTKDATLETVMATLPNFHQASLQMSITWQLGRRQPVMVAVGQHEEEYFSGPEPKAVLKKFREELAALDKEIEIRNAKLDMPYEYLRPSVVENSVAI

[2] = molecular target: T2, Polyunsaturated fatty acid lipoxygenase ALOX15 (Homo sapiens) (UniProt P16050); test: Inhibition of recombinant N-terminal His6-tagged human reticulocyte 12/15-lipoxygenase using arachidonic acid as substrate at 25 uM by UV-vis spectrometric analysis relative to control
T2 sequence (whole entry): T1 sequence (P16050 whole entry)
Summary of the method: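 His6-tagged human 12/15-LOX, Ni-NTA purified, at 40 nM in 25 mM HEPES pH 7.5 with 0.01% Triton X-100 and 10 μM arachidonic acid, in a stirred cuvette at 22 °C. Diene formation was followed at 234 nm, and percent inhibition at 25 μM inhibitor was calculated against the DMSO control rate.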

[3] = molecular target: T3, Polyunsaturated fatty acid lipoxygenase ALOX15 (Mus musculus) (UniProt P39654); test: Inhibition of 12/15-lipoxygenase in mouse HT22 cells assessed as protection against glutamate-induced cell death at 5 uM after 24 hrs by LDH release assay; type: cell-based; details: HT-22
T3 sequence (whole entry): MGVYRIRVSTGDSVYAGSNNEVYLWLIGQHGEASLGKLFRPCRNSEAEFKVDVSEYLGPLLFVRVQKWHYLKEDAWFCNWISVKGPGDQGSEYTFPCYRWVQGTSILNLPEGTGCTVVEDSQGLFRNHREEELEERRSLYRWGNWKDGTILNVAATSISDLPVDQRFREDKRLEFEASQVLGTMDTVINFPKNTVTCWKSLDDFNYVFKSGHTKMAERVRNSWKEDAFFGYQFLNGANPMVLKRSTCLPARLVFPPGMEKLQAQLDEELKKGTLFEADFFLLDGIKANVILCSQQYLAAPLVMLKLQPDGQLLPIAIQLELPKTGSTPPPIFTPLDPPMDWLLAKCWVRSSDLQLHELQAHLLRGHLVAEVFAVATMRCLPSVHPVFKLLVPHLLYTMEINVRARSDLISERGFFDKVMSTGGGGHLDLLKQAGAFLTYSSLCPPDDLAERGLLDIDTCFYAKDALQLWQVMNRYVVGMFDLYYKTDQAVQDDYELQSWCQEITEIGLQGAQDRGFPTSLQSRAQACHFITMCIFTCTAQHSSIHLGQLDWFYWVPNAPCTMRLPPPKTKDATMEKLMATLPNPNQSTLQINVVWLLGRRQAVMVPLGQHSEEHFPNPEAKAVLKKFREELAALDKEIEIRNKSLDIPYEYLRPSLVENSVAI
Summary of the method: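 HT22 mouse hippocampal cells were grown in DMEM with 10% FBS and penicillin/streptomycin, seeded at 1 × 10^4 cells/well and treated 18 h later at 50–70% confluence. Medium was exchanged for fresh medium with 5 mM glutamate plus compound or DMSO (≤0.1% final). Death was scored as percent LDH released to the medium versus the cell extract, background-subtracted.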

[4] = molecular target: T4, Polyunsaturated fatty acid 5-lipoxygenase (Homo sapiens, UniProt P09917); test: Inhibition of human 5-lipoxygenase using arachidonic acid as substrate by UV-vis spectrometric analysis
T4 sequence (P09917 whole entry): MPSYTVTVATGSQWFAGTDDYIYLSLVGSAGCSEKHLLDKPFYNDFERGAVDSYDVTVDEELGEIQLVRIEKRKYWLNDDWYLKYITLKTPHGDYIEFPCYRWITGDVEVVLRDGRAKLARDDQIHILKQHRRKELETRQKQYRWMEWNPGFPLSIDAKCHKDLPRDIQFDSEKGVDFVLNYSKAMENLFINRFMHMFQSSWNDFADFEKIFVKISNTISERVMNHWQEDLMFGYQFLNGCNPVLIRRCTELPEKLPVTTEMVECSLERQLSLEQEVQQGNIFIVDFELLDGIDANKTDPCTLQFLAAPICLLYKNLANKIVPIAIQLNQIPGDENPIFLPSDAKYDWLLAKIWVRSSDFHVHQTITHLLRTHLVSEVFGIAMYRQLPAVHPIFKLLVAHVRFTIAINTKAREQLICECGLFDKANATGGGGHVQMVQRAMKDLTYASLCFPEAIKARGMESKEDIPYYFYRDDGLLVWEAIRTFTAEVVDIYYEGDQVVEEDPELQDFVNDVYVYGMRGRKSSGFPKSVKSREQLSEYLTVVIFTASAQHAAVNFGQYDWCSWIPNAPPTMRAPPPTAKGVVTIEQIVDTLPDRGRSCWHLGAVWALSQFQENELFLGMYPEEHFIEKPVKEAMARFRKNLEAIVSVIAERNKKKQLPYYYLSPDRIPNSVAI

[5] = molecular target: T5, Polyunsaturated fatty acid lipoxygenase ALOX15B (Homo sapiens, UniProt O15296); test: Inhibition of N-terminal His6-tagged human epithelial 15-lipoxygenase-2 using arachidonic acid as substrate by UV-vis spectrometric analysis
T5 sequence (O15296 whole entry): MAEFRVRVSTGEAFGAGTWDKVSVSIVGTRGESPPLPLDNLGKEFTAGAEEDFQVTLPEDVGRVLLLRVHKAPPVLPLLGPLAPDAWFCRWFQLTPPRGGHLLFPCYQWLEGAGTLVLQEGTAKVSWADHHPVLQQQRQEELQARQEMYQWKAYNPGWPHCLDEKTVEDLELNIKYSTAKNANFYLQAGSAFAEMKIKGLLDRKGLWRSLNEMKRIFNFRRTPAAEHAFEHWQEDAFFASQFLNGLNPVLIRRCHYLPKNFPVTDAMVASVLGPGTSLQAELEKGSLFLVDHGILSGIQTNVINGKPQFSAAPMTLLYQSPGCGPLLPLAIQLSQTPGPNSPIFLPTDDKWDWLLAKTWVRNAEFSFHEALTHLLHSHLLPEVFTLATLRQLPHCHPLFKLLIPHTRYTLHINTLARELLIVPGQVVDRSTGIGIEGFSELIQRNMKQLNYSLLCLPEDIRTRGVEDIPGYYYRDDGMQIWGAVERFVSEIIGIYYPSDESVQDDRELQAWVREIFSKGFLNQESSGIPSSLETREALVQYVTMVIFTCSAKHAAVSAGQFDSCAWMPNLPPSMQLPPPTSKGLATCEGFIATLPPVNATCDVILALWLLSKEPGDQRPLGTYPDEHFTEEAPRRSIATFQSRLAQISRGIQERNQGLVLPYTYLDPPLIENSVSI

[6] = molecular target: T6, Prostaglandin G/H synthase 1 (Ovis aries) (UniProt P05979); test: Inhibition of ovine COX-1 using arachidonic acid as substrate assessed as consumption of oxygen at 5 uM preincubated for 5 mins followed by substrate addition by oxygen electrode-based assay relative to control
T6 sequence (whole entry): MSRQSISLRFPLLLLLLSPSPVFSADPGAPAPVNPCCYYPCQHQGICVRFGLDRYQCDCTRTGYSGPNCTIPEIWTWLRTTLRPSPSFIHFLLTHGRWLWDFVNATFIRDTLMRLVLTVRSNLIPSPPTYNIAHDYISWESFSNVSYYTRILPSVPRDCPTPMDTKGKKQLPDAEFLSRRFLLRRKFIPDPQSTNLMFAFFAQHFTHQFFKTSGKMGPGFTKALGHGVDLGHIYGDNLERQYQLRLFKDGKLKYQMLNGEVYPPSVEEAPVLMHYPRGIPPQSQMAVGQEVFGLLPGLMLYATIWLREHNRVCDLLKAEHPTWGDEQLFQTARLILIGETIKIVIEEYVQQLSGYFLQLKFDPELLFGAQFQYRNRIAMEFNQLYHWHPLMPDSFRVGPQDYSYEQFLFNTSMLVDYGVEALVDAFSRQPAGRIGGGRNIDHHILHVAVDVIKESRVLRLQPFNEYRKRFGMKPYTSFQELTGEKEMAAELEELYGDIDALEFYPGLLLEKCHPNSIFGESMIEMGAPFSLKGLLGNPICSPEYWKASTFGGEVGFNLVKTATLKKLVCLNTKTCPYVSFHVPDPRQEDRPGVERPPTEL
Summary of the method: (§1)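 COX-1 or COX-2 (2–5 μg) in 0.1 M Tris-HCl pH 8.0 with 5 mM EDTA, 2 mM phenol and 1 μM hematin at 37 °C. Inhibitor was preincubated 5 min, then 100 μM arachidonic acid was added. Oxygen consumption was read on an oxygen electrode, and percent inhibition was calculated against a DMSO control, with indomethacin as positive control.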

[7] = molecular target: T7, Prostaglandin G/H synthase 2 (Homo sapiens) (UniProt P35354); test: Inhibition of human COX-2 using arachidonic acid as substrate assessed as consumption of oxygen at 5 uM preincubated for 5 mins followed by substrate addition by oxygen electrode-based assay relative to control; summary of the method: as §1
T7 sequence (whole entry): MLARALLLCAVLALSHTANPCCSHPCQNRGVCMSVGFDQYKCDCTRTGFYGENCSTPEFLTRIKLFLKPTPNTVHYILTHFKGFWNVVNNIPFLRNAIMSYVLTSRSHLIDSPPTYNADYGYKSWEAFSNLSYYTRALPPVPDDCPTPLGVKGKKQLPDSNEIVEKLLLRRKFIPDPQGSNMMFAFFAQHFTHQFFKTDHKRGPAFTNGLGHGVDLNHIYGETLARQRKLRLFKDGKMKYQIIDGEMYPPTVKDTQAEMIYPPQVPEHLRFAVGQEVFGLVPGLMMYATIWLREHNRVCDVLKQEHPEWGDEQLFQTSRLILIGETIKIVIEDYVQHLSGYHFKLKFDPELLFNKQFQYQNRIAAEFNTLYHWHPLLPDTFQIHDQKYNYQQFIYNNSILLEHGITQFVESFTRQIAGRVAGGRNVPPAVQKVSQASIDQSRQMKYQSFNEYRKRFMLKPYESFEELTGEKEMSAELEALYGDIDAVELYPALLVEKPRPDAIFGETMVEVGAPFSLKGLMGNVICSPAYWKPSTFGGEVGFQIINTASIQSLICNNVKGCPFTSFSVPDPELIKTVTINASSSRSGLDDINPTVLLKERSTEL

CNc1nnc(-c2cccc3ccccc23)s1
IC50 [1]: > 40 µM

N#Cc1nc(-c2cccc3ccccc23)oc1Nc1ccccc1
IC50 [1]: > 30 µM
Imax [2]: < 50%

CNc1nc(C#N)c(-c2cccc3ccccc23)o1
IC50 [1]: > 40 µM
inhibition [3]: inactive

CNc1oc(-c2cccc3ccccc23)nc1C(=O)OC
IC50 [1]: > 40 µM

CNc1sc(-c2cccc3ccccc23)nc1C#N
IC50 [4]: > 50 µM
IC50 [5]: > 50 µM
inhibition [6]: < 10%
inhibition [7]: < 10%

CNc1oc(-c2ccc3ccccc3c2)nc1C#N
Imax [2]: < 50%

CC(C)Nc1oc(-c2cccc3ccccc23)nc1C#N
IC50 [1]: > 40 µM

N#Cc1nc(-c2cccc3ccccc23)oc1NC1COC1
IC50 [1]: > 25 µM

CNc1oc(-c2cccc3cnccc23)nc1C#N
Imax [2]: < 50%

CNc1oc(-c2ccc(-c3ccccc3)cc2)nc1C#N
inhibition [3]: Active

CNc1oc(-c2ccc(Cl)c(Cl)c2)nc1C#N
inhibition [6]: < 10%
inhibition [7]: < 10%

N#Cc1nc(-c2cccc3ccccc23)oc1NCc1ccccc1
IC50 [1]: > 30 µM
Imax [2]: < 50%

N#Cc1nc(-c2cccc3ccccc23)oc1NC1CNC1
IC50 [1]: > 40 µM
inhibition [3]: Active

CNc1oc(-c2cccc(Cl)c2Cl)nc1C#N
inhibition [6]: < 10%
inhibition [7]: < 10%

CNc1oc(C2CCCC2)nc1C#N
IC50 [1]: > 50 µM

CNc1sc(-c2cccc3ccccc23)nc1C(=O)OC
Imax [2]: < 50%

CNc1nc(-c2cccc3ccccc23)ccc1C#N
IC50 [1]: > 40 µM
